According to ChEMBL document CHEMBL1926557 (Bioorg Med Chem, 2012):

Columns and labels:
[1] = Antineuroinflammatory activity in LPS-stimulated rat microglia cells assessed as inhibition of PMA-stimulated TXB2 release preincubated for 15 mins measured 70 mins after PMA challenge; format: functional
Outline: (§1)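 Rat neonatal microglia (2 × 10^5 cells/well) primed with E. coli LPS 0.3 ng/mL for 17 h in DMEM + 10% FBS + penicillin/streptomycin at 35.9 °C, 5% CO2. Cells washed with warm HBSS, pre-exposed to compound (0.01–10 µM) or DMSO vehicle, then triggered with PMA 1 µM. TXB2 in supernatant quantified by EIA. Triplicate wells, 1 mL final volume, 2–4 experiments. IC50 derived.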

[2] = Cytotoxicity against rat microglia cells after 90 mins by LDH release assay; format: cell-based; details: 1.5 h
Outline: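 Short-term viability of PMA (1 µM)-stimulated rat microglia measured by LDH release, given as percent of total LDH. Total LDH is released LDH plus the intracellular LDH from cells lysed with 0.1% Triton X-100. LDH50 is the concentration causing release of 50% of total LDH. Data from 3–4 experiments.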

[3] = Cytotoxicity against rat microglia cells assessed as cell viability after 18 hrs by WST-1 assay; format: cell-based
Outline: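 Rat neonatal microglia (10,000 cells/well) plated in LPS-free wells in FBS-free DMEM with penicillin/streptomycin. Compound (0.1–10 µM final) or DMSO vehicle added for 18 h at 36 °C, 5% CO2. WST-1 then added for 2 h, and formazan read at 450 nm against a 620 nm reference. Treated wells compared with vehicle, significance at p < 0.05.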

[4] = Antineuroinflammatory activity in LPS-stimulated rat microglia cells assessed as inhibition of PMA-stimulated superoxide anion release preincubated for 15 mins measured 70 mins after PMA challenge; format: functional
Outline: as §1, with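 “Superoxide measured as superoxide dismutase-inhibitable reduction of ferricytochrome c.” for “TXB2 in supernatant quantified by EIA.”, “wells,” for “wells, 1 mL final volume,”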

SMILES	IC50 ([1]; read-out: IC50(app))	IC50 [2]	Activity [3]	IC50 ([1]; read-out: IC50)	IC50 [4]
CC(C(=O)O)c1ccc(-c2ccccc2)c(F)c1 (stereo not given) [FLURBIPROFEN]	0.1 µM	–	–	–	–
C=C1CC[C@@]2(NC=O)[C@H]3[C@H](CC[C@@H]2C)[C@@H](C)C[C@@H](CC(C)(C)NC=O)[C@H]13	–	> 10 µM	Non-toxic	3.14 µM	> 10 µM
CC(=O)Oc1ccccc1C(=O)O [ASPIRIN]	–	–	–	3.12 µM	–
[C-]#[N+]C(C)(C)C[C@@H]1C[C@H](C)[C@H]2CC[C@H](C)[C@@]3([N+]#[C-])CCC(=O)[C@@H]1[C@H]23	–	> 10 µM	Non-toxic	1.43 µM	> 10 µM
[C-]#[N+][C@@]12CCC(=C)[C@H]3[C@H](CC(C)(C)NC(=O)CN4CCC4=O)C[C@H](C)[C@@H](CC[C@@H]1C)[C@@H]32 [MONAMPHILECTINE A]	–	> 10 µM	Non-toxic	4.69 µM	> 10 µM
[C-]#[N+]C(C)(C)C[C@@H]1C[C@H](C)[C@H]2CC[C@H](C)[C@@]3([N+]#[C-])CCC(=C)[C@@H]1[C@H]23 [DIISOCYANOAMPHILECTENE]	–	> 10 µM	Non-toxic	0.23 µM	> 10 µM
[C-]#[N+][C@@]12CCC(=C)[C@H]3[C@H](CC(C)(C)NC=O)C[C@H](C)[C@@H](CC[C@@H]1C)[C@@H]32	–	> 10 µM	Non-toxic	1.48 µM	> 10 µM
[C-]#[N+][C@@]1(C)CC[C@H]2[C@H]3[C@@H](C(=C)CC[C@H]31)[C@H](CC(=C)C)C[C@@H]2C	–	> 10 µM	Non-toxic	1.72 µM	> 10 µM
[C-]#[N+]C(C)(C)C[C@@H]1C[C@H](C)[C@H]2CC[C@](C)([N+]#[C-])[C@@H]3CCC(=C)[C@@H]1[C@H]23	–	> 10 µM	Non-toxic	0.2 µM	> 10 µM
